An excerpt weighted towards active compounds, which were near 1.8% of everything screened.
NR1D1 modulator: modulates human Rev-erb alpha binding to DNA. activity, % at 10 µM. 0.79% of 370,000 active. AID 1259318. P20393. Rev-erbα–FITC-DNA binding, fluorescence polarization, 90 min;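 active = activity above about 14%, limit read from the data; passing the limit was not always enough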;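 also: 0% = DMSO wells with 35 nM protein and 100% = DMSO wells with 750 nM protein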
NR2E3 ag-1: activates human NR2E3 receptor. 0.35% of 360,000 active. inhibition of corepressor binding, % at 3.98 µM. CHO-S Gal4-NCOR/VP16-NR2E3 two-hybrid, luciferase. Q9Y5X4;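 active = inhibition above the mean of all tested compounds plus 3 SD, cut at about 70% in these data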;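 also: 0% = DMSO with NR2E3 transfected cells and 100% = cells lacking NR2E3 construct; higher means lower luciferase signal from less NR2E3 corepressor binding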
Target sequence (Q9Y5X4 whole entry, looked up, the tested form may be a part): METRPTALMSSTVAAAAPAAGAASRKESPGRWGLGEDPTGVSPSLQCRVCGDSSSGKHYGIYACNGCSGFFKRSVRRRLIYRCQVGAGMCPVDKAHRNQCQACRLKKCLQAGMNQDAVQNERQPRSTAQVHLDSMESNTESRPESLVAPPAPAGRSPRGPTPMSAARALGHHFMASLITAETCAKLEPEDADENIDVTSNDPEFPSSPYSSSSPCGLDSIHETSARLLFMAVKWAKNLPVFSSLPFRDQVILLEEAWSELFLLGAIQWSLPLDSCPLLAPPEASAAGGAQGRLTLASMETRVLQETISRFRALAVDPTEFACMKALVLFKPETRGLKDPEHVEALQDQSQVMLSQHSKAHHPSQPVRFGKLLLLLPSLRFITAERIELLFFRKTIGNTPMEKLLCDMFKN
GalR3 antag: human GalR3 antagonism; O60755; HEK293 GalR3-CNG cAMP membrane potential fluorescence; galR3 body fused to GalR1 C-terminus; inhibition, % at 3 µM; 0.44% of 360,000 active; AID 651719;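 active = inhibition above the screen-wide average plus 3 SD, cut at about 13% in these data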;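 also: forskolin and galanin both at EC90 stimulate the cells; cAMP rise reported by CNG channel membrane potential dye signal; 0% = forskolin plus galanin with DMSO and 100% = forskolin alone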
NR2E3 ag-2: activates human photoreceptor nuclear receptor NR2E3 | GST-NR2E3/biotin-RetCOR TR-FRET, 1536-well | AID 2300 | Q9Y5X4 | 0.12% of 320,000 active | inhibition of corepressor binding, % at 4.78 µM;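 active = percent inhibition above the cutoff of mean plus 3 SD of all tested compounds, set per screening campaign, cut at about 20% in these data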;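 also: 0% = DMSO wells and 100% = biotin wells as full block of FRET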
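Assay system: NR2E3–RetCOR corepressor complex. Quantity: 1.35 nM GST-NR2E3. Buffer or medium: pH 7.5 Tris-based buffer. Reagent: biotinylated RetCOR corepressor at 7 nM final. Schedule: 5 h at 4 °C. Detection: TR-FRET, emission read at 617 and 671 nm. Replicates: one well per compound, singlicate testing.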
PG9 Ab binder: binds the HIV-1 gp120 antibody PG9 | inhibition, % at 6.7 µM | 0.43% of 360,000 active | TR-FRET gp120-PG9 antibody binding; in the data active = inhibition above about 8.5%
GalR3 conf: GalR3 (human) antagonism, confirmation | shares compounds with GalR3 antag | HEK293 GalR3 CNG cAMP biosensor, membrane potential fluorescence; galR3 fused to GalR1 carboxy tail; challenged with forskolin and galanin at EC90 | inhibition, % at 3 µM | 59% of 1,600 active | AID 652245;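 active = inhibition above the primary screen's cutoff, the mean inhibition of all screened compounds plus 3 SD, cut at about 13% in these data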;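 also: 0% = forskolin plus galanin and 100% = forskolin alone with DMSO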
HEK-CNG parental: counter-screen for GalR3 antagonists: nonspecific agonists in parental HEK-CNG cells. shares compounds with GalR3 antag. HEK293-CNG parental cells, cAMP membrane potential fluorescence; normalised: DMSO wells 0%, forskolin wells 100%. activation, % at 3 µM. 10% of 1,600 active. AID 652268; in the data active = activation above about 1.3%
* = called active by the depositor; x = not tested or not shown.

SMILES	NR1D1 modulator	NR2E3 ag-1	GalR3 antag	NR2E3 ag-2	PG9 Ab binder	GalR3 conf	HEK-CNG parental
CCOc1ccc(NS(=O)(=O)c2ccc3c(c2)N(C(C)=O)CC3)cc1	-1	15	-3	0	0	x	x
Cc1cc(OCC(=O)Nc2ccncc2)c(C)cc1Br	4	-9	77*	6	-3	117*	0
OC(c1ccccc1)(c1ccccc1)C1CCN(CCCNc2cccc(Br)c2)CC1	11	x	x	x	x	x	x
CS(=O)(=O)c1nc(-c2ccc(F)cc2)cc(C(F)(F)F)n1	-1	7	26*	x	2	25*	1
CC(=O)OCC(=O)[C@@]1(O)CCC2C3CCC4=CC(=O)CC[C@]4(C)[C@@]3(F)[C@@H](O)C[C@@]21C (stereo partly specified)	-1	x	x	x	x	x	x
S=C1NNC2(NN1)C1CC3CC(C1)CC2C3	-1	-28	15*	0	-2	3	0
CCCN1C(=O)c2[nH]nc(-c3cc(Cl)c(C)cc3O)c2C1c1ccc(O)c(OC)c1 (stereo unspecified)	-3	-27	20*	-1	0	4	0
COc1ccc(NS(=O)(=O)c2ccc3oc(SC(C)C(N)=O)nc3c2)cc1 (stereo unspecified)	-1	42	24*	1	-1	0	0
COc1ccc(C(=O)C2CCCN(C(=O)c3ccoc3C)C2)cc1F (stereo unspecified)	-3	6	13*	2	-2	8	0
CN(C)C1C(=O)C(C(=O)NCN2CCCC2)=C(O)C2(O)C(=O)C3=C(O)c4c(O)cccc4C(C)(O)C3CC12 (stereo unspecified)	-8	x	x	x	x	x	x
CC(C)CCOc1cccc(OCC(=O)Nc2ccncc2)c1	1	-7	92*	4	0	110*	-1
CCCc1cc(=O)[nH]c(SCC(=O)c2c(C)[nH]c3ccccc23)n1	-4	-10	17*	1	-2	4	1.7*
CC(C)CC1NC(=O)N(Cc2nc3ccccc3s2)C1=O (stereo unspecified)	-7	6	19*	-2	0	-1	0
Cc1ccc(-n2c(SC/C=C/c3ccccc3)nnc2-c2cccs2)cc1	-2	x	x	x	x	x	x
CN1CCN(c2ccc(CNS(=O)(=O)Cc3cccc(C(F)(F)F)c3)cc2)CC1	2	37	60*	-2	1	111*	0
O=C(Nc1ccn(Cc2ccccc2F)n1)c1ccc(COc2ccc(Br)cc2)cc1	-7	-73	97*	-1	3	106*	0
COC(=O)C[C@H]1CC[C@H]2[C@H](COc3ccc(NC(=O)c4cccs4)cc3C(=O)N2C)O1	-3	x	x	x	x	x	x
COc1ccc(NS(=O)(=O)c2cccc(C(=O)O)c2)cc1	-1	-7	-1	4	0	x	x
CCC(=O)Nc1c(S(=O)(=O)c2ccccc2)c2nc3ccccc3nc2n1C(C)c1ccccc1 (stereo unspecified)	-6	-3	-1	1	0	x	x
Cc1nc2ccccn2c1-c1csc(Nc2cccc(O)c2)n1	1	-17	-4	x	-3	x	x
O=C(NCCO)C1(C(=O)C2CC2)CC(c2ccccn2)=NO1 (stereo unspecified)	11	x	x	x	x	x	x
CC(=O)OCC(=O)[C@@]12OC(C)(C)O[C@@H]1CC1C3C[C@H](F)C4=CC(=O)C=C[C@]4(C)[C@@]3(F)[C@@H](O)C[C@@]12C (stereo partly specified)	2	x	x	x	x	x	x
CCC(C)(C)n1nnnc1CN(Cc1cc2cc(OC)c(OC)cc2[nH]c1=O)C1CCCC1	-1	1	18*	2	1	2	0
CCCCCCNC(=O)CC(NS(=O)(=O)c1ccc(OC)cc1)C(C)C (stereo unspecified)	3	4	21*	-3	0	-2	0
CC(Oc1ccc(Cl)cc1)/C(N)=N/O (stereo unspecified)	5	3	16*	-3	-1	5	0
SMILES	NR1D1 modulator	NR2E3 ag-1	GalR3 antag	NR2E3 ag-2	PG9 Ab binder	GalR3 conf	HEK-CNG parental
CCOc1cc(CNCc2ccccc2)ccc1OCc1ccc(Cl)cc1	4	16	42*	6	0	26*	5.5*
Cc1oc(-c2ccc(Cl)cc2)nc1CN1CCCC(C(=O)NCc2cccnc2)C1 (stereo unspecified)	-3	31	83*	2	-1	111*	0
COC(=O)[C@]12C[C@H](CC(=O)NCc3ccccc3)C(=O)N(CCc3ccc(OC)c(OC)c3)C1=C[C@H](COCc1ccccc1)O[C@@H]2C	-3	x	x	x	x	x	x
Cc1cc(C)c2nc(N3C(=O)C(O)=C(C(=O)c4ccco4)C3c3cccc(O)c3)sc2c1 (stereo unspecified)	5	-53	14*	4	-2	9	0
Cc1nc(S(=O)(=O)Cc2ccccc2Cl)nc2c1CCC2	-5	-16	27*	-4	-1	3	0
C=C(c1ccccc1OCc1cccc(Cl)c1)n1ccnc1	-1	x	x	x	x	x	x
CCN(CC)C(=O)CC[C@H]1CC[C@]2(CCCN(S(=O)(=O)C3CCCCC3)C2)O1	1	x	x	x	x	x	x
Nc1ncnc2c1ncn2C1O[C@H](COP(=O)(O)O)[C@@H](O)[C@H]1O (stereo partly specified)	4	x	x	x	x	x	x
Cc1ccc(-c2cc(-c3n[nH]c(=S)o3)c3ccccc3n2)cc1	-2	-10	-5	1	0	x	x
COc1ccc(NC(=O)C2Cc3c(-c4cccc(C(C)=O)c4)ccnc3O2)cc1OC (stereo unspecified)	4	38	61*	x	-2	104*	0
COc1ccc(/C=C2\SC(=S)N(CCCC(=O)Nc3cccc(C(=O)O)c3)C2=O)cc1OC	4	2	-3	-1	-4	x	x
O=C1N(CCCO)CCC12CCC(c1ccccc1)CC2 (stereo unspecified)	-2	x	x	x	x	x	x
COc1ccc(/C=N/NC(=O)C(Cc2c[nH]c3ccccc23)NC(=O)OCC(C)C)cc1[N+](=O)[O-] (stereo unspecified)	1	-5	15*	4	1	26*	0
CCN(CC)S(=O)(=O)c1ccc(/C=C/C(=O)Nc2ccc(Br)cc2F)cc1	0	-10	59*	-1	-3	99*	0
Cc1ccc(-c2nn3c(C)nnc3c3ccccc23)cc1S(=O)(=O)NC(C)c1ccccc1 (stereo unspecified)	-3	24	15*	4	-1	23*	1
CCCCOc1cccc(C2C(C(=O)c3ccc(C)o3)=C(O)C(=O)N2Cc2ccco2)c1 (stereo unspecified)	-1	22	-1	x	2	x	x
Cc1c(Cl)cccc1NC(=O)N1CCCN(c2nc(-c3ccccc3)ns2)CC1	-4	22	34*	2	0	99*	-1

From PubChem
